Measurements pooled from the literature.
Each line is one published result; the experiments were not run side by side.

CCC[C@@](N)(CO)CCc1ccc(OCCCCCC(C)C)cc1 gave an AUC(0-t) of 6.18 µM·h (rat; plasma; oral; 30 mg/kg).
With Cn1cnc(Cn2c(=O)[nH]/c(=N\c3cc4cn(C)nc4cc3Cl)n(Cc3cc(F)c(F)cc3F)c2=O)n1 the AUC(0-t) was 515000 ng·h/mL (male Sprague-Dawley rat; plasma; oral; 25 mg/kg).
The AUC(0-inf) of N=c1c2c(-c3ccccc3)c(-c3ccccc3)n(Cc3ccccc3)c2ncn1[C@H]1CC[C@H](O)CC1 is reported as 1500 ng·h/mL (male Sprague-Dawley rat; plasma; oral; 2 mg/kg; single dose).
CN(C)C(=O)Oc1cc(OC(=O)N(C)C)cc(-c2cc3ccc(O)cc3o2)c1 gave an AUC(0-t) of 17.7 ng·h/mL (male rat; plasma; oral; 5 mg/kg).
With COC(=O)C(NC(=O)c1cn(CCCCCF)c2ccccc12)C(C)(C)C (stereo not shown) the AUC(0-t) was 8.61 ng·h/mL (male Sprague-Dawley rat; plasma; subcutaneous; 50 µg/kg).
CC(C)(C)[C@H](NC(=O)[C@H](CCONC(=N)N)NC(=O)Cc1ccc(CNC(=N)N)cc1)C(=O)N[C@@H](CCONC(=N)N)C(=O)NCc1ccc(C(=N)N)cc1 gave an AUC(0-inf) of 9640 ng·h/mL (male Sprague-Dawley rat; plasma; intraperitoneal; 2.5 mg/kg).
The AUC(0-t) of CCCCCn1cc(C(=O)Nc2cccc3ccccc23)c2ccccc21 is reported as 4240 ng·h/mL (male Long-Evans rat; plasma; intraperitoneal; 3 mg/kg).
For [2H]C([2H])(c1cc(F)c(F)cc1F)n1c(=O)n(Cc2ncn(C)n2)c(=O)[nH]/c1=N\c1cc2cn(C)nc2cc1Cl, the AUC(0-t) was 451000 ng·h/mL (male Sprague-Dawley rat; plasma; oral; 25 mg/kg).
For CCCCCCCC(=O)N[C@@H](CCCCN)C(=O)N[C@@H](CCCCN)C(=O)N[C@@H](C)C(=O)N[C@@H](CC(C)C)C(=O)N[C@@H](CCCCN)C(=O)N[C@@H](CC(C)C)C(=O)N[C@@H](C)C(=O)N[C@@H](CCCCN)C(=O)N[C@@H](CCCCN)C(=O)N1CCC[C@H]1C(=O)N[C@@H](CC(C)C)C(=O)N[C@@H](CCCCN)C(=O)N[C@@H](CC(C)C)C(=O)N[C@@H](CC(C)C)C(=O)N[C@@H](CCCCN)C(N)=O, the AUC(0-inf) was 273 ng·h/mL (male Sprague-Dawley rat; blood; intravenous; 3 mg/kg; infusion).
O=C([O-])C(=O)[O-].[NH-][C@@H]1CCCC[C@H]1[NH-].[Pt+4] (relative stereo) has an AUC(0-t) of 111 ng·h/mL (rat; plasma; oral; 10 mg/kg).
With Cl.Cl.O=C(CCN1CCCCC1)c1ccc(-c2ccc(C(=O)CCN3CCCCC3)cc2)cc1 the AUC(0-t) was 135 ng·h/mL (Sprague-Dawley rat; plasma; oral; 25 mg/kg).
With CCCCCn1nc(C(=O)Nc2cccc3ccccc23)c2ccccc21 the AUC(0-t) was 304 ng·h/mL (male Long-Evans rat; plasma; intraperitoneal; 3 mg/kg).
With [2H]C([2H])([2H])n1cc2cc(Nc3nc(=O)n(Cc4ncn(C)n4)c(=O)n3Cc3cc(F)c(F)cc3F)c(Cl)cc2n1 the AUC(0-t) was 89900 ng·h/mL (male Sprague-Dawley rat; plasma; intravenous; 5 mg/kg).
